Experimental data reported in ChEMBL document CHEMBL3627690, “Scaffold-Hopping and Structure-Based Discovery of Potent, Selective, And Brain Penetrant N-(1H-Pyrazol-3-yl)pyridin-2-amine Inhibitors of Dual Leucine Zipper Kinase (DLK, MAP3K12)” (J Med Chem, 2015).
pIC50: −log10 of the molar value. The source made the active and inactive calls. No cut-off for these calls is given here.

Legend:
[1] = biological target: Vascular endothelial growth factor receptor 2 (Homo sapiens) (UniProt P35968); assay: Inhibition of KDR (unknown origin) at 1 uM by FRET method
Chain of Vascular endothelial growth factor receptor 2 (Homo sapiens) (P35968 whole entry): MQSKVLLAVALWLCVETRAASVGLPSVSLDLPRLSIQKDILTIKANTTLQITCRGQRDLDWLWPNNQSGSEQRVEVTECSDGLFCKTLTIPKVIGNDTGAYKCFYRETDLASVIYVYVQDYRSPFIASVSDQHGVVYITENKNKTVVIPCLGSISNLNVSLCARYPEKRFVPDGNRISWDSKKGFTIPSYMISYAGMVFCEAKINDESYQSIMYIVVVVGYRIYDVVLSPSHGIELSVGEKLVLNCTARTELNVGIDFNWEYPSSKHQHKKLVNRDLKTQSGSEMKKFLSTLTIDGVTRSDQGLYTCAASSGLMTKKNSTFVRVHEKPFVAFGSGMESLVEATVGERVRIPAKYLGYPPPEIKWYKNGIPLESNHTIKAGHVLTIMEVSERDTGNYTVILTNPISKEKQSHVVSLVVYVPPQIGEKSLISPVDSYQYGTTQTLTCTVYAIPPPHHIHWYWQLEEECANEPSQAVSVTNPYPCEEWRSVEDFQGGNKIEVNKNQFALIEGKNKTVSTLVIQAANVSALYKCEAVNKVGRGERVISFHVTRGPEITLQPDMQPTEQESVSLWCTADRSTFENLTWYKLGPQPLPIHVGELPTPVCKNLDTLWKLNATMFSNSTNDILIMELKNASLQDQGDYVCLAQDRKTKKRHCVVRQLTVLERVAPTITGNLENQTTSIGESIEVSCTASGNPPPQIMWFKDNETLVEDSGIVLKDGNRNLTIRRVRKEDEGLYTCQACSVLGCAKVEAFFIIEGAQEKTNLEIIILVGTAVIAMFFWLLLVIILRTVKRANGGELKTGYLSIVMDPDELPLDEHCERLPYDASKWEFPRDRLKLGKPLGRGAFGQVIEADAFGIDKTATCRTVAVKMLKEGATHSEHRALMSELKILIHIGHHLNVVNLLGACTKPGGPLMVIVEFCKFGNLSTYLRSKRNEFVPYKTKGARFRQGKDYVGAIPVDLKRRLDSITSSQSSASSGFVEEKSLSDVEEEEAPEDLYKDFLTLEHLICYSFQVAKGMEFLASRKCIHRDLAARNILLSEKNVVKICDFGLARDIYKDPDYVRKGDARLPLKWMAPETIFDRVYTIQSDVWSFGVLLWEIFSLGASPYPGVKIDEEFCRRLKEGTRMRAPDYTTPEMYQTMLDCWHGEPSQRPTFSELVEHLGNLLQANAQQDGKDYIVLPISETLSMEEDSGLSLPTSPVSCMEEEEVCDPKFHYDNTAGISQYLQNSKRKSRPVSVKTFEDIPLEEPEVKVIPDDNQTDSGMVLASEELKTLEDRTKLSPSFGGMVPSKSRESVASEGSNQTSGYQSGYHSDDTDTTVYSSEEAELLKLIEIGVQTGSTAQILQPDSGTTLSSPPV
Outline: (§1)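 SelectScreen panel of 58 kinases, each tested at a single 1 µM compound concentration. Read-out was Z′-LYTE FRET of labeled peptide phosphorylation, run by the vendor's protocols, reported as percent inhibition.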

[2] = biological target: Mitogen-activated protein kinase 9 (Homo sapiens, UniProt P45984); assay: Inhibition of JNK2 (unknown origin) by FRET method
Outline: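 JNK1, JNK2 and JNK3 IC50 values came from a 10-point dose–response enzymatic assay.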

[3] = biological target: CDK8/Cyclin C (Homo sapiens) (UniProt P49336+P24863); assay: Inhibition of […]/cyclinC (unknown origin) at 1 uM by FRET method; assay type: protein-complex assay; outline: as §1
[4] = biological target: Macrophage colony-stimulating factor 1 receptor (Homo sapiens, UniProt P07333); assay: Inhibition of CSF1R (unknown origin) by FRET method
[5] = biological target: T1, Mitogen-activated protein kinase kinase kinase 12 (Homo sapiens) (UniProt Q12852); assay: Inhibition of Flag DLK (unknown origin) transfected in HEK293 cells assessed as reduction of phosphorylation of JNK at 0.1 to 10 uM incubated for 5 hrs measured by Western blot analysis; assay type: cell-based
T1 sequence (whole entry): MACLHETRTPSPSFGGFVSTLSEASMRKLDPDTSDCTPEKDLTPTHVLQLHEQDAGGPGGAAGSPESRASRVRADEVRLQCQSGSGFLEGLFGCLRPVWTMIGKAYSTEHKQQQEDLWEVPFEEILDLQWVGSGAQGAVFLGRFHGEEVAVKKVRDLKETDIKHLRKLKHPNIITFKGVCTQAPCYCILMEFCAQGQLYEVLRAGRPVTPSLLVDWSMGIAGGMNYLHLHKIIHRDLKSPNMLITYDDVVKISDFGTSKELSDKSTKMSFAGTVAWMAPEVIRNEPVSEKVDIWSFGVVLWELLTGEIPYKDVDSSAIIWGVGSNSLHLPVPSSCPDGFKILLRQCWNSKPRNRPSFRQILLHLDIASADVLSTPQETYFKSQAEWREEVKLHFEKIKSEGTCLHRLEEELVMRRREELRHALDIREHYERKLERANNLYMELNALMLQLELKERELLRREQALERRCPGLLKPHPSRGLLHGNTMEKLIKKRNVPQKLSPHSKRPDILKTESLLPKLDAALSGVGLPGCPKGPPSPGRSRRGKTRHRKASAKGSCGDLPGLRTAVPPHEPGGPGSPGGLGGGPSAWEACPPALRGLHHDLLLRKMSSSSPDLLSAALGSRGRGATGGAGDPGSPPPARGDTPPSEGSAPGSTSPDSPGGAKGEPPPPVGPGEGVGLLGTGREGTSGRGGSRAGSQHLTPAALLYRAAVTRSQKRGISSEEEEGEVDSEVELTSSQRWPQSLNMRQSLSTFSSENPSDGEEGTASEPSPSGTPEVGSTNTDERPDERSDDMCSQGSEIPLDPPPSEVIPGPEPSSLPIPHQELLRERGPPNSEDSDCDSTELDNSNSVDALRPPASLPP
Outline: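 HEK293 cells were transfected with Flag-tagged DLK, with kinase-dead DLK K152A as comparator, 24 h before compound addition. Cells were then exposed to compound for 5 h. Phospho-MKK4, phospho-MKK7, phospho-JNK and phospho-c-Jun were probed.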

[6] = biological target: Tyrosine-protein kinase BTK (Homo sapiens) (UniProt Q06187); assay: Inhibition of BTK (unknown origin) at 1 uM by FRET method; outline: as §1
Chain of Tyrosine-protein kinase BTK (Homo sapiens) (Q06187 whole entry): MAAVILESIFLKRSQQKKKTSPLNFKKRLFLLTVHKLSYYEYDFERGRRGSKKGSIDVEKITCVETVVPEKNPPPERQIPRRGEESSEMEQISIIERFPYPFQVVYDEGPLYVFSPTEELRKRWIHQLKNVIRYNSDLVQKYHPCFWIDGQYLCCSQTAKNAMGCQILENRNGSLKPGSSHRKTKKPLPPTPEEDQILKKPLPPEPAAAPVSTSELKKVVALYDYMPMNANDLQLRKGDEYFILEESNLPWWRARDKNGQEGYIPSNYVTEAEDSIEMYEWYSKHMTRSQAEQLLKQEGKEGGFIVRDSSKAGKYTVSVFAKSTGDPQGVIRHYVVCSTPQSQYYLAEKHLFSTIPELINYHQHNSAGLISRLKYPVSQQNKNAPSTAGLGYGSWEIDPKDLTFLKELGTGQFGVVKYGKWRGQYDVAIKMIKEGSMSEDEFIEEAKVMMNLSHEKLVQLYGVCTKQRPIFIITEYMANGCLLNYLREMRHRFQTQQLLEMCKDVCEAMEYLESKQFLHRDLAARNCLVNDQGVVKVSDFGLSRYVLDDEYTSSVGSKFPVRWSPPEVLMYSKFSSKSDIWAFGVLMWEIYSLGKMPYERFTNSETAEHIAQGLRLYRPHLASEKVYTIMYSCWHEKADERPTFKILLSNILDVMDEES

[7] = system: Mus musculus; assay: Reduction of p-c-Jun level in retina of optic nerve crush injury mouse model at 75 mg/kg, po administered 30 mins prior to nerve crush injury measured at 6 hrs by MSD ELISA; assay type: functional, organism-based
Outline: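 C57/Bl6 mice were dosed orally with a methylcellulose suspension or vehicle 30 min before optic nerve crush. Retinal p-c-Jun was measured 6 h after injury by MSD ELISA. Values are expressed relative to uncrushed vehicle controls as mean ± SEM with individual animals.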

[8] = biological target: Inhibitor of nuclear factor kappa-B kinase subunit beta (Homo sapiens) (UniProt O14920); assay: Inhibition of IKKbeta (unknown origin) at 1 uM by FRET method; outline: as §1
[9] = biological target: Ribosomal protein S6 kinase alpha-3 (Homo sapiens) (UniProt P51812); assay: Inhibition of Rsk2 (unknown origin) at 1 uM by FRET method
Outline: (§2)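 Single-point screen at 1 uM against a panel of 58 representative kinases. Readout was labeled-peptide phosphorylation by FRET (Z′-LYTE), using the vendor's protocols.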

[10] = biological target: T2, Mitogen-activated protein kinase kinase kinase 12 (Homo sapiens, UniProt Q12852); assay: Inhibition of Dox inducible human DLK transfected in HEK293 cells assessed as reduction in JNK phosphorylation incubated for 5.5 hrs measured by Hoechst 33342 staining based imaging analysis; assay type: cell-based
T2 sequence (Q12852 whole entry): T1 sequence (whole entry)

[11] = biological target: Tyrosine-protein kinase Lck (Homo sapiens) (UniProt P06239); assay: Inhibition of Lck (unknown origin) at 1 uM by FRET method; outline: as §1
Chain of Tyrosine-protein kinase Lck (Homo sapiens) (P06239 2-509 limits assumed): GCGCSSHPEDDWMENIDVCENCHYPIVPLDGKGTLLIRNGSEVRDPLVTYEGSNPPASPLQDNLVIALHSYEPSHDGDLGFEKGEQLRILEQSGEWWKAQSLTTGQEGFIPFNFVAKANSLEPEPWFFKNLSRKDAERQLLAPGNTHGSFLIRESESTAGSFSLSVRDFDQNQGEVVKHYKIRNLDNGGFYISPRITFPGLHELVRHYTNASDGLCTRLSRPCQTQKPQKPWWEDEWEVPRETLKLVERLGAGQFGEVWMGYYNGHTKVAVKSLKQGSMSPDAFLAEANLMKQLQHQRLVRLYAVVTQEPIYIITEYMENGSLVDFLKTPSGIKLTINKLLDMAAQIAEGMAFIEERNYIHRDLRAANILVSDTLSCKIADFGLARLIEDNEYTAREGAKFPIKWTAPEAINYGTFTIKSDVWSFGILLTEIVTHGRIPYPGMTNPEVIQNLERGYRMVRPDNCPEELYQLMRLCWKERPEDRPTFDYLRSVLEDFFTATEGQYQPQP

[12] = biological target: High affinity nerve growth factor receptor (Homo sapiens, UniProt P04629); assay: Inhibition of TrkA (unknown origin) by FRET method
Chain of High affinity nerve growth factor receptor (P04629 whole entry): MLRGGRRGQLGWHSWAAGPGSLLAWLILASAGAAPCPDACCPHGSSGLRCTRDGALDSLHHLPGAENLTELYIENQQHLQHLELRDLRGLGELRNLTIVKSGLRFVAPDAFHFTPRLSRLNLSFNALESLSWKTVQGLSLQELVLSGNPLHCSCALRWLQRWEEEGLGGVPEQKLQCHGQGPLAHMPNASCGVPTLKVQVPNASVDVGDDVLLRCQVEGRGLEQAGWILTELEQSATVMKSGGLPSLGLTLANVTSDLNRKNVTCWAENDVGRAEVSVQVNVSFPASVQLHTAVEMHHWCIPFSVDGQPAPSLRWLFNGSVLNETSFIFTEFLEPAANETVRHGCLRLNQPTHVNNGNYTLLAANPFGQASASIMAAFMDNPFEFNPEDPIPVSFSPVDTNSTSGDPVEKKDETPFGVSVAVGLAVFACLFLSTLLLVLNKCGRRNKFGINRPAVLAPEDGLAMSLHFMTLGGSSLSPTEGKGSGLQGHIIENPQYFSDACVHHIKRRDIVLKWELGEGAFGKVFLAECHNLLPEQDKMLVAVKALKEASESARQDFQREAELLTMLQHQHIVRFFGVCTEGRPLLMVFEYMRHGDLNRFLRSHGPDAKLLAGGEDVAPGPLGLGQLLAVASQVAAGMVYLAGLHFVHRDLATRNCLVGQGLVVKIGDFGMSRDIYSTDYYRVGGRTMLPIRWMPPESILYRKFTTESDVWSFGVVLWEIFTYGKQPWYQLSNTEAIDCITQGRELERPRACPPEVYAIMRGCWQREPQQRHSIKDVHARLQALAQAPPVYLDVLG
Outline: (§3)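 Biochemical IC50 determination from a 10-point dose-response in an enzymatic Z′-LYTE assay. Labeled-peptide phosphorylation was read by FRET under the vendor's protocols.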

[13] = system: human MDR1; assay: Efflux ratio of permeability across basolateral to apical over apical to basolateral side in MDCK cells transfected with human MDR1 at 5 uM by LC-MS/MS analysis; settings: dog
[14] = system: Rattus norvegicus; assay: Dose normalized free AUC in rat at 0.4 or 1 mg/kg, iv and 1 or 5 mg/kg, po; settings: in vivo
[15] = biological target: Fibroblast growth factor receptor 1 (Homo sapiens) (UniProt P11362); assay: Inhibition of FGFR1 (unknown origin) at 1 uM by FRET method; outline: as §1
[16] = biological target: Proto-oncogene tyrosine-protein kinase Src (Homo sapiens, UniProt P12931); assay: Inhibition of Src (unknown origin) by FRET method; outline: as §3
Chain of Proto-oncogene tyrosine-protein kinase Src (P12931 2-536 limits assumed): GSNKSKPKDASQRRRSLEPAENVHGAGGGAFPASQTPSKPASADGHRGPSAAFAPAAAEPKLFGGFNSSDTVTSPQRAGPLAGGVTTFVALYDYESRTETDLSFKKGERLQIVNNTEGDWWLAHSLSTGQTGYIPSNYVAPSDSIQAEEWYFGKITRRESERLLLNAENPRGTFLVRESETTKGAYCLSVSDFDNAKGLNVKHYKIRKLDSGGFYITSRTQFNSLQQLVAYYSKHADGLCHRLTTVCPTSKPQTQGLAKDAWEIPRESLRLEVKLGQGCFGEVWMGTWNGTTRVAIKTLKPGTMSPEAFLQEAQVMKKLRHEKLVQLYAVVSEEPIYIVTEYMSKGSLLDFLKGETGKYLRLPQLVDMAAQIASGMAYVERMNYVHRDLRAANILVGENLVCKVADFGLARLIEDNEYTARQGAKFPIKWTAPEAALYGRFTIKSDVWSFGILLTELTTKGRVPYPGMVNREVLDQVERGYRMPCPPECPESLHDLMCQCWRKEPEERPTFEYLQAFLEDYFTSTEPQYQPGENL

[17] = biological target: Rho-associated protein kinase 1 (Homo sapiens) (UniProt Q13464); assay: Inhibition of ROCK1 (unknown origin) at 1 uM by FRET method; outline: as §2
[18] = biological target: TAK1/TAB1 (Homo sapiens) (UniProt Q15750+O43318); assay: Inhibition of TAK1-TAB1 (unknown origin) at 1 uM by FRET method; assay type: protein-complex assay; outline: as §2
[19] = biological target: Casein kinase II subunit alpha (Homo sapiens) (UniProt P68400); assay: Inhibition of CK2alpha1 (unknown origin) at 1 uM by FRET method; outline: as §1
Chain of Casein kinase II subunit alpha (Homo sapiens) (P68400 whole entry, looked up): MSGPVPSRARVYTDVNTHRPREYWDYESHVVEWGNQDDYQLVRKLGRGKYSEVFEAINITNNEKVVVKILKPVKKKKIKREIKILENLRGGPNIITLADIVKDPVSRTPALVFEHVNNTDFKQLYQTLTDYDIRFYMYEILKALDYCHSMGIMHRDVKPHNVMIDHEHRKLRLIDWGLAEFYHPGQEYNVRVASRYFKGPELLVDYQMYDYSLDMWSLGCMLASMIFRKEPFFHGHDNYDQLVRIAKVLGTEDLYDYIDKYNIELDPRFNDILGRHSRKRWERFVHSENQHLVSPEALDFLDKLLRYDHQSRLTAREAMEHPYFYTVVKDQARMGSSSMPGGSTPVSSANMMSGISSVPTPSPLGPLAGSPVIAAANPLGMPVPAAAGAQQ

[20] = biological target: Epidermal growth factor receptor (Homo sapiens) (UniProt P00533); assay: Inhibition of EGFR (unknown origin) at 1 uM by FRET method; outline: as §1
[21] = biological target: Cyclin-dependent kinase 1/cyclin B1 (Homo sapiens) (UniProt P06493+P14635); assay: Inhibition of CDK1/cyclinB (unknown origin) at 1 uM by FRET method; assay type: protein-complex assay; outline: as §1
Chain of Cyclin-dependent kinase 1/cyclin B1 (Homo sapiens) (P06493 whole entry, looked up): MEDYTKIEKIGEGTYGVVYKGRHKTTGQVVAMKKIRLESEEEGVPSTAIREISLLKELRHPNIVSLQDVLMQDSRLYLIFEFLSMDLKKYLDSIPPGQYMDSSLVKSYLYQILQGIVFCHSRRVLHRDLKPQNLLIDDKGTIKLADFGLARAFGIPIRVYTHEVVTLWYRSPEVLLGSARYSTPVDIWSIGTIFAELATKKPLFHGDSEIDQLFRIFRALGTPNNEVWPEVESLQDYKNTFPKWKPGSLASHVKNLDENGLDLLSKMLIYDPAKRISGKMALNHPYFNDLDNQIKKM
Chain of Cyclin-dependent kinase 1/cyclin B1 (Homo sapiens) (P14635 whole entry, looked up): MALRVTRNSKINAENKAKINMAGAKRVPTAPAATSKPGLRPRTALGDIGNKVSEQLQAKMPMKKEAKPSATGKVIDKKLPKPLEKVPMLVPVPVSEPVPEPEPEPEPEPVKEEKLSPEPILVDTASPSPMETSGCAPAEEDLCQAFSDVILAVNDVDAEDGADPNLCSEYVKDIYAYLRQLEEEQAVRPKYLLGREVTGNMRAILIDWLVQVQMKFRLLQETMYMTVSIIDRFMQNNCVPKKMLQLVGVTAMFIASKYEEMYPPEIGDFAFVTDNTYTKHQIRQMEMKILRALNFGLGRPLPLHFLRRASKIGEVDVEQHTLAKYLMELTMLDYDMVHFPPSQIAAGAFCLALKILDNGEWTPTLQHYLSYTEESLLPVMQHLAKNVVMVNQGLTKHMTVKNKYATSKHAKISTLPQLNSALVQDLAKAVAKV

[22] = biological target: Platelet-derived growth factor receptor beta (Homo sapiens) (UniProt P09619); assay: Inhibition of PDGFRbeta (unknown origin) at 1 uM by FRET method; outline: as §2

## N#Cc1ccnc(Nc2cc(C3CCN(C4COC4)CC3)n(C3CCCC3)n2)c1
[1]
  inhibition: 5.2%
[2]
  pIC50: 5.30
[3]
  inhibition: 11.6%
[4]
  pIC50: 7.24
[5]
  inhibition: Active
[6]
  inhibition: 32.4%
[7]
  Activity: Active
[8]
  inhibition: 5.4%
[9]
  inhibition: 5.7%
[10]
  pIC50: 6.27
[11]
  inhibition: 37.5%
[12]
  pIC50: 6.33
[13]
  efflux ratio at 5 µM: 1.4
[14]
  fAUC/dose: 0.03 kg·h/L
[15]
  inhibition: 0.3%
[16]
  pIC50: 6.00
[17]
  inhibition: -3%
[18]
  inhibition: 13.6%
[19]
  inhibition: 1.3%
[20]
  inhibition: 2.1%
[21]
  inhibition: 13.5%
[22]
  inhibition: 23.8%
